The text below walks through data of ChEMBL document CHEMBL4428042, “Discovery and Characterization of a Class of Pyrazole Inhibitors of Bacterial Undecaprenyl Pyrophosphate Synthase” (J Med Chem, 2016).

Values after ≈ are worked out from the molar mass of the structure shown. Active and inactive are the calls of the source. The calls are words filed in the database; no cut-off is given here. Bounds are passed on as bounds.

One data set has as its system Escherichia coli. The data set can be described thus: Antibacterial activity against Escherichia coli 120 deficient in AcrAB incubated for 18 to 24 hrs by broth microdilution method. The data set is classed as functional. A general note: Broth dilution looks for growth in wells or tubes with falling amounts of substance.
The test system of data set [1] is Haemophilus influenzae. The data set can be described thus: Antibacterial activity against Haemophilus influenzae H128 incubated for 18 to 24 hrs by broth microdilution method. The format is functional.
Another data set concerns Moraxella catarrhalis. The data set can be described thus: Antibacterial activity against Moraxella catarrhalis 1502 incubated for 18 to 24 hrs by broth microdilution method. The format is functional.
Data set [2] concerns Haemophilus influenzae. The data set can be described thus: Antibacterial activity against Haemophilus influenzae H128 deficient in AcrA incubated for 18 to 24 hrs by broth microdilution method. The format is functional.
The test system of data set [3] is Streptococcus pneumoniae. The data set can be described thus: Antibacterial activity against Streptococcus pneumoniae Ery2 incubated for 18 to 24 hrs by broth microdilution method. The data set is classed as functional.
A further data set relates to Klebsiella pneumoniae. The data set can be described thus: Antibacterial activity against Klebsiella pneumoniae 1161486a deficient in tolC incubated for 18 to 24 hrs by broth microdilution method. The format is functional.
For the next data set, the system named is Pseudomonas aeruginosa. The data set can be described thus: Antibacterial activity against Pseudomonas aeruginosa PAO322 deficient in MexA/B/C/D/E/F incubated for 18 to 24 hrs by broth microdilution method. The data set is classed as functional.
Another data set has as its system Streptococcus pyogenes. The data set can be described thus: Antibacterial activity against Streptococcus pyogenes 1307006P incubated for 18 to 24 hrs by broth microdilution method. The data set is classed as functional.
For the next data set, the system named is Acinetobacter baumannii. The data set can be described thus: Antibacterial activity against Acinetobacter baumannii ACM1010 incubated for 18 to 24 hrs by broth microdilution method. The data set is classed as functional.
Data set [4] concerns Staphylococcus aureus. The data set can be described thus: Antibacterial activity against Staphylococcus aureus WCUH29 incubated for 18 to 24 hrs by broth microdilution method. The data set is classed as functional.
Data set [5] has as its system Streptococcus pneumoniae. The data set can be described thus: Antibacterial activity against Streptococcus pneumoniae 1629 incubated for 18 to 24 hrs by broth microdilution method. The format is functional.
Data set [6] deals with Staphylococcus aureus. The data set can be described thus: Antibacterial activity against Staphylococcus aureus OXFORD incubated for 18 to 24 hrs by broth microdilution method. The data set is classed as functional.
The nature of data set [7]: Inhibition of N-terminal FLAG-tagged and C-terminal SBP-tagged Staphylococcus aureus recombination UppS assessed as reduction in IPP condensation to growing prenyl chain by measuring pyrophosphate production incubated for 30 mins.
Data set [8] has as its target T1, Ditrans,polycis-undecaprenyl-diphosphate synthase ((2E,6E)-farnesyl-diphosphate specific) (Klebsiella pneumoniae, UniProt A0A080SPQ8).
T1 sequence (A0A080SPQ8 whole entry): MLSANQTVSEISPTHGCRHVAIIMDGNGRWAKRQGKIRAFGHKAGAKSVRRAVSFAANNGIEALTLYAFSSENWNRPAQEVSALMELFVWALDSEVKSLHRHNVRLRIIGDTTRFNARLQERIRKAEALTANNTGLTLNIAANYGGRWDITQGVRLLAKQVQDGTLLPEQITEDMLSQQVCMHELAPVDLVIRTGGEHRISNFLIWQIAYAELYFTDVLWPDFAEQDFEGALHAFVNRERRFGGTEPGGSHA
The data set can be described thus: Inhibition of hexa-histidine tagged Klebsiella pneumoniae UppS expressed in Escherichia coli assessed as reduction in IPP condensation to growing prenyl chain by measuring pyrophosphate production.

For data set [9], the system named is Staphylococcus aureus. The data set can be described thus: Binding affinity to N-terminal FLAG-tagged and C-terminal SBP-tagged Staphylococcus aureus recombination UppS assessed change in melting temperature at 10 uM by SYPRO Orange based assay.
A short description of data set [10]: Cytotoxicity against mouse L5178Y TK+/- suspension cells incubated for 72 hrs by Cell-titer-Glo reagent based assay. Particulars: read-out: TC50.
Data set [11] has as its system Staphylococcus aureus. The data set can be described thus: Antibacterial activity against Staphylococcus aureus RN4220 transfected with pYH4-UppS in presence of anhydrotetracycline incubated for 18 to 24 hrs by broth microdilution method. The data set is classed as functional. Put shortly: (§1)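 S. aureus strain carrying an inducible uppS over-expression plasmid, with anhydrotetracycline inducer at 0.1 µg/mL. MIC was compared with the un-induced system and with a plasmid vector control strain.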

The test system of data set [12] is Staphylococcus aureus. The data set can be described thus: Antibacterial activity against Staphylococcus aureus RN4220 transfected with pYH4-UppS in absence of anhydrotetracycline incubated for 18 to 24 hrs by broth microdilution method. The data set is classed as functional.
Data set [13] relates to Staphylococcus aureus. The data set can be described thus: Antibacterial activity against Staphylococcus aureus RN4220 expressing UppS F148L mutant incubated for 18 to 24 hrs by broth microdilution method. The data set is classed as functional. Put shortly: (§2)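 S. aureus resistant mutants were isolated from the wild-type laboratory strain in the presence of the pyrazole UppS inhibitor and then tested for MIC.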

In data set [14] the test system is Staphylococcus aureus. The data set can be described thus: Resistance index, ratio of MIC for antibacterial activity against Staphylococcus aureus RN4220 transfected with pYH4-UppS in presence of anhydrotetracycline to MIC for antibacterial activity against Staphylococcus aureus RN4220 transfected with pYH4-UppS in absence of anhydrotetracycline. The format is functional. Put shortly: as §1

Data set [15] addresses T2, Ditrans,polycis-undecaprenyl-diphosphate synthase ((2E,6E)-farnesyl-diphosphate specific) (Pseudomonas aeruginosa (strain ATCC 15692 / DSM 22644 / CIP 104116 / JCM14847 / LMG 12228 / 1C / PRS 101 / PAO1), UniProt Q9HXY2).
T2 sequence (Q9HXY2 whole entry): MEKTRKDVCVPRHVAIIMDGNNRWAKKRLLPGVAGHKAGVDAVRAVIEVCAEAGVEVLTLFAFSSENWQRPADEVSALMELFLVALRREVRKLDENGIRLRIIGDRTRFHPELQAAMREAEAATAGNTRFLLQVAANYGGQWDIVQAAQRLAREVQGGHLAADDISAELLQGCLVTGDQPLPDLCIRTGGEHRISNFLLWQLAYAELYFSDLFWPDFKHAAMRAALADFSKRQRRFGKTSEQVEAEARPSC
The data set can be described thus: Inhibition of hexa-histidine tagged Pseudomonas aeruginosa UppS expressed in Escherichia coli assessed as reduction in IPP condensation to growing prenyl chain by measuring pyrophosphate production incubated for 30 mins.

Data set [16] addresses T3, Ditrans,polycis-undecaprenyl-diphosphate synthase ((2E,6E)-farnesyl-diphosphate specific) (Acinetobacter baumannii, UniProt V5VCK8).
T3 sequence (V5VCK8 whole entry): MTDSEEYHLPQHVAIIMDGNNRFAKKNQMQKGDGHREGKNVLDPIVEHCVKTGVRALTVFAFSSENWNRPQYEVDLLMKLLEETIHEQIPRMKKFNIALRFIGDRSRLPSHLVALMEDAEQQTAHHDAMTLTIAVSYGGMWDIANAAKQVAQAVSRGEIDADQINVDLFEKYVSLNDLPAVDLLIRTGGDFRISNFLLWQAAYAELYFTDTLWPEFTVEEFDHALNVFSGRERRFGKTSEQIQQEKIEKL
The data set can be described thus: Inhibition of hexa-histidine tagged Acinetobacter baumannii UppS expressed in Escherichia coli assessed as reduction in IPP condensation to growing prenyl chain by measuring pyrophosphate production.

Data set [17] concerns Staphylococcus aureus. The data set can be described thus: Antibacterial activity against Staphylococcus aureus RN4220 transfected with pYH4 in absence of anhydrotetracycline incubated for 18 to 24 hrs by broth microdilution method. The format is functional.
Data set [18] has as its system Staphylococcus aureus. The data set can be described thus: Antibacterial activity against Staphylococcus aureus RN4220 expressing wild type UppS incubated for 18 to 24 hrs by broth microdilution method. The data set is classed as functional.
Data set [19] deals with Staphylococcus aureus. The data set can be described thus: Binding affinity to N-terminal FLAG-tagged and C-terminal SBP-tagged Staphylococcus aureus recombinant UppS expressed in Escherichia coli by affinity selection based ELT screen assay.
Data set [20] has as its system Staphylococcus aureus. The data set can be described thus: Antibacterial activity against Staphylococcus aureus RN4220 expressing UppS F103L mutant incubated for 18 to 24 hrs by broth microdilution method. The data set is classed as functional. Put shortly: as §2
The test system of data set [21] is Staphylococcus aureus. The data set can be described thus: Antibacterial activity against Staphylococcus aureus RN4220 transfected with pYH4 in presence of anhydrotetracycline incubated for 18 to 24 hrs by broth microdilution method. The format is functional.

For the compound `O=C(O)c1cn(C2CC2)c2cc(N3CCNCC3)c(F)cc2c1=O` [CIPROFLOXACIN], the MIC is at most 0.008 µg/mL against Escherichia coli; at most 0.008 µg/mL in the data set with Haemophilus influenzae [1]; 0.03 µg/mL (≈ 0.0905 µM) in the data set with Moraxella catarrhalis; at most 0.008 µg/mL against Haemophilus influenzae [2]; 2 µg/mL (≈ 6.04 µM) in the data set with Streptococcus pneumoniae [3]; at most 0.008 µg/mL in the data set with Klebsiella pneumoniae. The MIC in the data set with Pseudomonas aeruginosa is at most 0.008 µg/mL; against Streptococcus pyogenes, 0.5 µg/mL (≈ 1.51 µM); against Acinetobacter baumannii it was above 8 µg/mL; against Staphylococcus aureus [4], 0.5 µg/mL (≈ 1.51 µM); in the data set on Streptococcus pneumoniae [5], 0.25 µg/mL (≈ 0.754 µM).
A word on the IC50: it is the point on the concentration scale where inhibition reaches its midpoint. The ΔTm is the change in melting temperature against a reference sample. Regarding `CC(C)Oc1ccc(CN(CCC(N)=O)C(=O)c2cnn(Cc3ccccc3)c2-c2ccc3sccc3c2)cc1`, the MIC in the data set with Escherichia coli was above 128 µg/mL; in the data set on Haemophilus influenzae [1], above 128 µg/mL; in the data set on Staphylococcus aureus [6] it was 8 µg/mL (≈ 14.5 µM); in the data set with Moraxella catarrhalis, 8 to 16 µg/mL (≈ 14.5 to 28.9 µM); in the data set on Haemophilus influenzae [2], 8 to 16 µg/mL (≈ 14.5 to 28.9 µM); in the data set with Streptococcus pneumoniae [3] it was 32 to 64 µg/mL (≈ 57.9 to 116 µM). Further, the MIC is above 128 µg/mL with Klebsiella pneumoniae; above 128 µg/mL with Pseudomonas aeruginosa; 64 µg/mL in the data set with Staphylococcus aureus [11]; 32 µg/mL (≈ 57.9 µM) against Staphylococcus aureus [12]; 64 µg/mL (≈ 116 µM) with Staphylococcus aureus [13]; 8 µg/mL (≈ 14.5 µM) in the data set with Staphylococcus aureus [17]. In addition, the MIC with Staphylococcus aureus [18] is 8 µg/mL (≈ 14.5 µM); in the data set on Streptococcus pyogenes, 64 µg/mL (≈ 116 µM); against Staphylococcus aureus [20], 64 µg/mL (≈ 116 µM); against Acinetobacter baumannii, above 128 µg/mL; in the data set with Staphylococcus aureus [4] it was 4 to 8 µg/mL (≈ 7.24 to 14.5 µM); against Streptococcus pneumoniae [5], 32 to 64 µg/mL (≈ 57.9 to 116 µM). Further, the MIC in the data set on Staphylococcus aureus [21] is 8 µg/mL. The IC50 in data set [7] is 0.19 µM; in data set [8] it was above 100 µM; in data set [15] it was above 100 µM; in data set [16], above 100 µM. The ΔTm in the data set on Staphylococcus aureus [9] is 8 °C. Also, the CC50 at 72 h in [10] amounted to 25 µM. The Ratio in the data set on Staphylococcus aureus [14] turned out to be 2. The outcome in the data set with Staphylococcus aureus [19] was Active.
As for `Cc1ccc(-c2c(C(=O)N(CCC(N)=O)Cc3ccc(OC(C)C)cc3)cnn2Cc2ccccc2)cc1`, the MIC against Escherichia coli is above 128 µg/mL; in the data set on Haemophilus influenzae [1], above 128 µg/mL; against Staphylococcus aureus [6] it was 32 to 64 µg/mL (≈ 62.7 to 125 µM); against Moraxella catarrhalis it was 32 µg/mL (≈ 62.7 µM); in the data set with Haemophilus influenzae [2], 32 µg/mL (≈ 62.7 µM); against Streptococcus pneumoniae [3] it was 128 µg/mL (≈ 251 µM). In addition, the MIC with Klebsiella pneumoniae was above 128 µg/mL; with Pseudomonas aeruginosa, above 128 µg/mL; in the data set with Staphylococcus aureus [11], above 128 µg/mL; in the data set on Staphylococcus aureus [12], 128 µg/mL (≈ 251 µM); in the data set with Staphylococcus aureus [17], 64 µg/mL (≈ 125 µM); in the data set with Streptococcus pyogenes, 128 µg/mL (≈ 251 µM). The MIC against Acinetobacter baumannii is above 128 µg/mL; against Staphylococcus aureus [4], 32 to 64 µg/mL (≈ 62.7 to 125 µM); against Streptococcus pneumoniae [5], 128 µg/mL (≈ 251 µM); in the data set on Staphylococcus aureus [21] it was 32 µg/mL. The IC50 was 0.97 µM in [7], above 100 µM in data set [8], above 100 µM in data set [15] and above 100 µM in data set [16]. Further, in the data set with Staphylococcus aureus [9], the ΔTm amounted to 11 °C. The CC50 at 72 h in data set [10] came to 100 µM. For the same compound, the result with Staphylococcus aureus [19] was Active.
As to `C[C@@H](O)[C@H]1C(=O)N2C(C(=O)O)=C(S[C@@H]3CN[C@H](C(=O)N(C)C)C3)[C@H](C)[C@H]12` [MEROPENEM], the MIC is 0.03 µg/mL (≈ 0.0782 µM) against Escherichia coli; 0.125 µg/mL (≈ 0.326 µM) against Haemophilus influenzae [1]; 0.125 µg/mL (≈ 0.326 µM) against Staphylococcus aureus [6]; at most 0.008 µg/mL against Moraxella catarrhalis; 0.125 µg/mL (≈ 0.326 µM) in the data set with Haemophilus influenzae [2]; 0.016 µg/mL (≈ 0.0417 µM) against Streptococcus pneumoniae [3]. In addition, the MIC was 0.03 µg/mL (≈ 0.0782 µM) with Klebsiella pneumoniae; 0.5 µg/mL (≈ 1.3 µM) in the data set on Pseudomonas aeruginosa; at most 0.008 µg/mL with Streptococcus pyogenes; 0.5 µg/mL (≈ 1.3 µM) against Acinetobacter baumannii; 2 µg/mL (≈ 5.22 µM) with Staphylococcus aureus [4]; 0.016 µg/mL (≈ 0.0417 µM) in the data set on Streptococcus pneumoniae [5].
